Reference: ChEMBL document CHEMBL1131104, “Bicyclic acylguanidine Na+/H+ antiporter inhibitors” (J Med Chem, 1998)
pIC50: −log10 of the molar value.

Columns and labels:
Homo sapiens [1] = organism: Homo sapiens; assay: Concentration to achieve half-maximal inhibition of acid-induced swelling in human platelets using platelet swelling assay; type: functional
How it was run: (§1)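 Human platelet-rich plasma from citrated venous blood (centrifuged 1000 rpm, 20 min, RT; pH adjusted to 7.4; used within 4–5 h). Final 2 × 10^8 platelets/mL in pH 6.6 buffer: 120 mM Na propionate, 20 mM K propionate, 20 mM HEPES, 10 mM glucose, 5 mM KCl, 1 mM MgCl2, 1 mM CaCl2, 0.86% DMSO. Swelling followed as absorbance drop at 680 nm over 4 min.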

[2] = molecular target: Sodium/hydrogen exchanger (Oryctolagus cuniculus, UniProt P23791+P50482+P26432); assay: Sodium/hydrogen exchanger antiport activity was measured using [22]Na+ uptake inhibition assay in acidified rabbit erythrocytes; type: cell-based
How it was run: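 Acidified rabbit erythrocytes; 22Na+ uptake measured in incubation buffer containing 10 mM Na+. Na+/H+-dependent uptake taken as the EIPA-sensitive portion of 22Na+ uptake.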

Homo sapiens [3] = organism: Homo sapiens; assay: Concentration to achieve half-maximal inhibition of acid-induced swelling in human platelets using platelet swelling assay(PSA).; type: functional; how it was run: as §1

SMILES: Cc1cc2c(cc1C(=O)N=C(N)N)S(=O)(=O)CCC2=O
- pIC50 (Homo sapiens [1]): 5.44
- IC50 [2]: 96 nM

SMILES: Cc1cc2c(cc1C(=O)N=C(N)N)S(=O)(=O)CCC21OCCO1
- pIC50 (Homo sapiens [1]): 5.93
- IC50 [2]: 130 nM

SMILES: Cc1cc2c(cc1C(=O)N=C(N)N)S(=O)(=O)CC2(C)O (stereo not drawn)
- pIC50 (Homo sapiens [1]): 6.94
- IC50 [2]: 30 nM

SMILES: CC1(C)CC(C)(C)S(=O)(=O)c2cc(C(=O)N=C(N)N)ccc21
- pIC50 (Homo sapiens [1]): 5.68
- IC50 [2]: 360 nM

SMILES: Cc1cc2c(cc1C(=O)N=C(N)N)S(=O)(=O)C(C)(C)C2=O
- pIC50 (Homo sapiens [1]): 6.45
- IC50 [2]: 93 nM

SMILES: CO/N=C1\CS(=O)(=O)c2cc(C(=O)N=C(N)N)c(C)cc21
- pIC50 (Homo sapiens [1]): 6.28
- IC50 [2]: 45 nM

SMILES: C=C1CCS(=O)(=O)c2cc(C(=O)N=C(N)N)c(C)cc21
- IC50 [2]: 29 nM
- pIC50 (Homo sapiens [3]): 5.86

SMILES: Cc1cc2c(cc1C(=O)N=C(N)N)S(=O)(=O)C(C)(C)CO2
- pIC50 (Homo sapiens [1]): 6.07
- IC50 [2]: 36 nM

SMILES: CCC1CS(=O)(=O)c2cc(C(=O)N=C(N)N)c(C)cc21 (stereo not drawn)
- pIC50 (Homo sapiens [1]): 7.11
- IC50 [2]: 24 nM

SMILES: Cc1cc2c(cc1C(=O)N=C(N)N)S(=O)(=O)C/C2=N\O
- pIC50 (Homo sapiens [1]): 6.71
- IC50 [2]: 16 nM

SMILES: Cc1cc2c(cc1C(=O)N=C(N)N)S(=O)(=O)CC2C(C)C (stereo not drawn)
- pIC50 (Homo sapiens [1]): 7.11
- IC50 [2]: 21 nM

SMILES: Cc1cc2c(cc1C(=O)N=C(N)N)S(=O)(=O)CC21OCCO1
- pIC50 (Homo sapiens [1]): 6.31
- IC50 [2]: 60 nM

SMILES: N=C(N)NC(=O)c1ccc2c(c1)S(=O)(=O)CC2
- pIC50 (Homo sapiens [1]): < 4.00
- IC50 [2]: 790 nM

SMILES: Cc1cc2c(cc1C(=O)N=C(N)N)S(=O)(=O)CC2
- pIC50 (Homo sapiens [1]): 6.23
- IC50 [2]: 60 nM

SMILES: COC1CS(=O)(=O)c2cc(C(=O)N=C(N)N)ccc21 (stereo not drawn)
- pIC50 (Homo sapiens [1]): < 4.00
- IC50 [2]: 700 nM

SMILES: Cc1cc2c(cc1C(=O)N=C(N)N)S(=O)(=O)CC2(O)Cc1ccccc1 (stereo not drawn)
- pIC50 (Homo sapiens [1]): 6.80
- IC50 [2]: 43 nM

SMILES: Cc1cc2c(cc1C(=O)N=C(N)N)S(=O)(=O)CC2N (stereo not drawn)
- pIC50 (Homo sapiens [1]): 6.16
- IC50 [2]: 116 nM

SMILES: Cc1cc2c(cc1C(=O)N=C(N)N)S(=O)(=O)CCC2C (stereo not drawn)
- pIC50 (Homo sapiens [1]): 6.18
- IC50 [2]: 45 nM

SMILES: COC1c2cc(C)c(C(=O)N=C(N)N)cc2S(=O)(=O)C1(C)C (stereo not drawn)
- pIC50 (Homo sapiens [1]): 6.86
- IC50 [2]: 27 nM

SMILES: Cc1cc2c(cc1C(=O)N=C(N)N)S(=O)(=O)C(C)(C)C2C (stereo not drawn)
- pIC50 (Homo sapiens [1]): 6.51
- IC50 [2]: 14 nM

SMILES: Cc1cc2c(cc1C(=O)N=C(N)N)S(=O)(=O)CC2C (stereo not drawn)
- pIC50 (Homo sapiens [1]): 6.74
- IC50 [2]: 44 nM

SMILES: CC1=C(N)c2cc(C)c(C(=O)N=C(N)N)cc2S1(=O)=O
- pIC50 (Homo sapiens [1]): 5.63
- IC50 [2]: 56 nM

SMILES: COC1(C)CS(=O)(=O)c2cc(C(=O)N=C(N)N)c(C)cc21 (stereo not drawn)
- pIC50 (Homo sapiens [1]): 6.49
- IC50 [2]: 40 nM

SMILES: Cc1cc2c(cc1C(=O)N=C(N)N)S(=O)(=O)C(C)(C)C2O (stereo not drawn)
- pIC50 (Homo sapiens [1]): 6.59
- IC50 [2]: 28 nM

SMILES: Cc1cc2c(cc1C(=O)N=C(N)N)S(=O)(=O)C(C)(C)C2(C)O (stereo not drawn)
- pIC50 (Homo sapiens [1]): 6.99
- IC50 [2]: 17 nM

SMILES: C=C1c2cc(C)c(C(=O)N=C(N)N)cc2S(=O)(=O)C1(C)C
- pIC50 (Homo sapiens [1]): 6.94
- IC50 [2]: 13 nM

SMILES: CCC1(O)CS(=O)(=O)c2cc(C(=O)N=C(N)N)c(C)cc21 (stereo not drawn)
- pIC50 (Homo sapiens [1]): 7.11
- IC50 [2]: 34 nM

SMILES: N=C(N)NC(=O)c1ccc2c(c1)S(=O)(=O)CC2O (stereo not drawn)
- pIC50 (Homo sapiens [1]): < 4.00
- IC50 [2]: 1500 nM

SMILES: CC(C)=C1CS(=O)(=O)c2cc(C(=O)N=C(N)N)c(C)cc21
- pIC50 (Homo sapiens [1]): 5.30
- IC50 [2]: 54 nM

SMILES: Cc1cc2c(cc1C(=O)N=C(N)N)S(=O)(=O)CC2O (stereo not drawn)
- pIC50 (Homo sapiens [1]): 5.98
- IC50 [2]: 70 nM

SMILES: Cc1cc2c(cc1C(=O)N=C(N)N)S(=O)(=O)CCC2
- pIC50 (Homo sapiens [1]): 4.84
- IC50 [2]: 95 nM

SMILES: Cc1cc2c(cc1C(=O)N=C(N)N)S(=O)(=O)CCCO2
- pIC50 (Homo sapiens [1]): 6.27
- IC50 [2]: 28 nM

SMILES: CC1(C)CCS(=O)(=O)c2cc(C(=O)N=C(N)N)ccc21
- IC50 [2]: 2200 nM

SMILES: Cc1cc2c(cc1C(=O)N=C(N)N)S(=O)(=O)C(C)(C)CC2C (stereo not drawn)
- pIC50 (Homo sapiens [1]): 5.96
- IC50 [2]: 38 nM

SMILES: Cc1cc2c(cc1C(=O)N=C(N)N)S(=O)(=O)CCCC2
- pIC50 (Homo sapiens [1]): 6.56
- IC50 [2]: 19 nM

SMILES: COC1CS(=O)(=O)c2cc(C(=O)N=C(N)N)c(C)cc21 (stereo not drawn)
- pIC50 (Homo sapiens [1]): 6.68
- IC50 [2]: 96 nM

SMILES: CC(C)c1ccc(C(=O)N=C(N)N)cc1S(C)(=O)=O [CARIPORIDE]
- pIC50 (Homo sapiens [1]): 6.93

SMILES: Cc1cc(-n2cccc2)c(S(C)(=O)=O)cc1C(=O)N=C(N)N [ENIPORIDE]
- pIC50 (Homo sapiens [1]): 7.49
